Drawing on ChEMBL document CHEMBL1140782, “Nitrogen-appended N-alkylsulfonamides as inhibitors of gamma-secretase” (Bioorg Med Chem Lett, 2008), this text covers Activity, IC50 and concentration for 39 molecules.

Molecules are shown by their SMILES.

In the first data set the test system is Mus musculus. The experiment in a line: Reduction of amyloid beta levels in Tg2576 beta-APP-Swedish transgenic mouse at 500 umol/kg, po after 3 hrs.
Details: not given
In kind it is functional. Set-up: scale not given: the % may be the effect or the level left.
For `CCC[C@@H](C)N(c1cc(Cl)ccc1CO)S(=O)(=O)c1ccc(Cl)cc1`, the Activity is given as 25%.

The next data set addresses Gamma-secretase. Put plainly: Inhibition of human gamma secretase in H4 cells assessed as reduction of amyloid beta-40 levels. In kind it is cell-based.
Details: not given
Put shortly:
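Cells were plated in 96 wells and allowed to attach. Medium was then replaced with Ultraculture containing compound at a final 1% DMSO, and cells were incubated overnight. Aβ40 in the conditioned medium was measured by sandwich ELISA, using a C-terminal Aβ40-specific monoclonal capture antibody and an HRP-labelled N-terminal Aβ monoclonal antibody for detection.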
Take `C[C@H](CCCNS(=O)(=O)c1ccccc1)N(c1cc(Cl)ccc1CO)S(=O)(=O)c1ccc(Cl)cc1`: the IC50 is 7.4 nM.
With `C[C@H](CCCNC(=O)c1ccccc1)N(c1cc(Cl)ccc1CO)S(=O)(=O)c1ccc(Cl)cc1`, the IC50 is 15 nM.
The same measure, in the same setting: the value for `COCC(=O)NCCC[C@@H](C)N(c1cc(Cl)ccc1CO)S(=O)(=O)c1ccc(Cl)cc1` was 6.9 nM; that for `C[C@H](CCCN1CCCS1(=O)=O)N(c1cc(Cl)ccc1CO)S(=O)(=O)c1ccc(Cl)cc1` was 1.1 nM.
`CCC(=O)NCCC[C@@H](C)N(c1cc(Cl)ccc1CO)S(=O)(=O)c1ccc(Cl)cc1`: the IC50 was determined as 13 nM.
In the case of `C[C@H](CCCN1CCCCC1)N(c1cc(Cl)ccc1CO)S(=O)(=O)c1ccc(Cl)cc1`, the IC50 is 50 nM.
The same measure, in the same setting: the result for `CCC[C@@H](C)N(c1cc(Cl)ccc1CO)S(=O)(=O)c1ccc(Cl)cc1` reads 5 nM.
As to `C[C@H](CCCNC(=O)Cc1ccccc1)N(c1cc(Cl)ccc1CO)S(=O)(=O)c1ccc(Cl)cc1`, the half-inhibitory concentration (IC50) amounted to 26 nM.
As to `C[C@H](CCCNc1ccccc1)N(c1cc(Cl)ccc1CO)S(=O)(=O)c1ccc(Cl)cc1`, the half-maximal inhibitory concentration (IC50) was determined as 36 nM.
With `C[C@H](CCCn1cncn1)N(c1cc(Cl)ccc1CO)S(=O)(=O)c1ccc(Cl)cc1`, the concentration for half-maximal inhibition (IC50) was 4.8 nM.
For the molecule `C[C@H](CCCn1cnnn1)N(c1cc(Cl)ccc1CO)S(=O)(=O)c1ccc(Cl)cc1`, the IC50 came out at 0.51 nM.
With `C[C@H](CCCNS(C)(=O)=O)N(c1cc(Cl)ccc1CO)S(=O)(=O)c1ccc(Cl)cc1`, the half-maximal inhibitory concentration (IC50) came out at 0.23 nM.
Same read-out and setting: the value for `C[C@H](CCCNC(=O)CO)N(c1cc(Cl)ccc1CO)S(=O)(=O)c1ccc(Cl)cc1` was 8.1 nM; that for `CNCCC[C@@H](C)N(c1cc(Cl)ccc1CO)S(=O)(=O)c1ccc(Cl)cc1` was 262 nM.
Take `C[C@H](CCCn1nnnc1-c1ccccc1)N(c1cc(Cl)ccc1CO)S(=O)(=O)c1ccc(Cl)cc1`: the IC50 was 15 nM.
Turning to `C[C@H](CCCN(C)C)N(c1cc(Cl)ccc1CO)S(=O)(=O)c1ccc(Cl)cc1`, the IC50 was 6.5 nM.
`Cc1nnnn1CCC[C@@H](C)N(c1cc(Cl)ccc1CO)S(=O)(=O)c1ccc(Cl)cc1`: the half-inhibitory concentration (IC50) worked out at 0.75 nM.
Turning to `C[C@H](CCCN1CCN(C)CC1)N(c1cc(Cl)ccc1CO)S(=O)(=O)c1ccc(Cl)cc1`, the concentration for half-maximal inhibition (IC50) was 29 nM.
In the case of `C[C@H](CCCn1ncnn1)N(c1cc(Cl)ccc1CO)S(=O)(=O)c1ccc(Cl)cc1`, the half-maximal inhibitory concentration (IC50) came out at 1.2 nM.
Still for that read-out and setting: the result for `C[C@H](CCCn1cccn1)N(c1cc(Cl)ccc1CO)S(=O)(=O)c1ccc(Cl)cc1` reads 18 nM; that for `C[C@H](CCCNC(=O)[C@H](O)c1ccccc1)N(c1cc(Cl)ccc1CO)S(=O)(=O)c1ccc(Cl)cc1`, 1.6 nM; that for `CC(C)C(=O)NCCC[C@@H](C)N(c1cc(Cl)ccc1CO)S(=O)(=O)c1ccc(Cl)cc1`, 14 nM.
Consider `C[C@H](CCCN1CCOCC1)N(c1cc(Cl)ccc1CO)S(=O)(=O)c1ccc(Cl)cc1`, for which the concentration for half-maximal inhibition (IC50) amounted to 3.1 nM.
Consider `C[C@H](CCCN(C)S(C)(=O)=O)N(c1cc(Cl)ccc1CO)S(=O)(=O)c1ccc(Cl)cc1`, for which the IC50 is 0.32 nM.
For the molecule `CC(=O)NCCC[C@@H](C)N(c1cc(Cl)ccc1CO)S(=O)(=O)c1ccc(Cl)cc1`, the half-maximal inhibitory concentration (IC50) is 7.3 nM.
As for `C[C@H](CCCN)N(c1cc(Cl)ccc1CO)S(=O)(=O)c1ccc(Cl)cc1`, the 50% inhibitory concentration (IC50) came out at 288 nM.
`C[C@H](CCCNC(=O)[C@@H](O)c1ccccc1)N(c1cc(Cl)ccc1CO)S(=O)(=O)c1ccc(Cl)cc1`: the half-maximal inhibitory concentration (IC50) was determined as 2.9 nM.
For the molecule `C[C@H](CCCn1nnc(N(C)C)n1)N(c1cc(Cl)ccc1CO)S(=O)(=O)c1ccc(Cl)cc1`, the 50% inhibitory concentration (IC50) came out at 5.6 nM.
Take `C[C@H](CCCn1nnc(-c2ccccc2)n1)N(c1cc(Cl)ccc1CO)S(=O)(=O)c1ccc(Cl)cc1`: the IC50 was 61 nM.
Still for that read-out and setting: the value for `C[C@H](CCCNC1CCCO1)N(c1cc(Cl)ccc1CO)S(=O)(=O)c1ccc(Cl)cc1` (stereo partly specified) was 29 nM; that for `C[C@H](CCCNC(=O)CCc1ccccc1)N(c1cc(Cl)ccc1CO)S(=O)(=O)c1ccc(Cl)cc1` was 72 nM; that for `C[C@H](CCCNC=O)N(c1cc(Cl)ccc1CO)S(=O)(=O)c1ccc(Cl)cc1` was 5.1 nM.
For `C[C@H](CCCn1nnnc1N(C)C)N(c1cc(Cl)ccc1CO)S(=O)(=O)c1ccc(Cl)cc1`, the IC50 was determined as 0.53 nM.
The same measure, in the same setting: the result for `Cc1nnn(CCC[C@@H](C)N(c2cc(Cl)ccc2CO)S(=O)(=O)c2ccc(Cl)cc2)n1` reads 6.1 nM; that for `C[C@H](CCCN1CCc2ccccc2C1)N(c1cc(Cl)ccc1CO)S(=O)(=O)c1ccc(Cl)cc1`, 84 nM; that for `C=C(Cl)CN(c1cc(Cl)ccc1CO)S(=O)(=O)c1ccc(C)cc1`, 850 nM.
In the case of `C[C@H](CCCn1ccnn1)N(c1cc(Cl)ccc1CO)S(=O)(=O)c1ccc(Cl)cc1`, the IC50 was 0.9 nM.
Same read-out and setting: the result for `C[C@H](CCCn1nccn1)N(c1cc(Cl)ccc1CO)S(=O)(=O)c1ccc(Cl)cc1` reads 12 nM.
Regarding `C[C@H](CCCn1ccnc1)N(c1cc(Cl)ccc1CO)S(=O)(=O)c1ccc(Cl)cc1`, the IC50 came to 11 nM.

Another data set deals with Mus musculus. Put plainly: Reduction of amyloid beta levels in Tg2576 beta-APP-Swedish transgenic mouse at 200 umol/kg, po after 3 hrs. In kind it is functional. Set-up: scale not given: the % may be the effect or the level left.
Details: not given
In a few lines:
(§1)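 Tg2576 βAPP-Swedish transgenic mice received a single oral dose of 200 µmol/kg. At 3 h after dosing, brain Aβ was measured as percent reduction, and compound concentrations were measured in plasma and brain in nM, reported as mean ± deviation.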
`C[C@H](CCCn1cnnn1)N(c1cc(Cl)ccc1CO)S(=O)(=O)c1ccc(Cl)cc1` registered an Activity of 41%.
In the case of `C[C@H](CCCN(C)S(C)(=O)=O)N(c1cc(Cl)ccc1CO)S(=O)(=O)c1ccc(Cl)cc1`, the Activity is listed as 27%.

In another data set the test system is Plasma. The experiment in a line: Drug level in Tg2576 beta-APP-Swedish transgenic mouse plasma at 200 umol/kg, po. Type of data set: ADME, organism-based. The settings on record: in vivo. Put shortly: as §1
Take `C[C@H](CCCn1cnnn1)N(c1cc(Cl)ccc1CO)S(=O)(=O)c1ccc(Cl)cc1`: the concentration came out at 5.47 µM.
As to `C[C@H](CCCN(C)S(C)(=O)=O)N(c1cc(Cl)ccc1CO)S(=O)(=O)c1ccc(Cl)cc1`, the concentration turned out to be 12.3 µM.

Another data set has as its system Brain. The experiment in a line: Drug level in Tg2576 beta-APP-Swedish transgenic mouse brain at 200 umol/kg, po. The settings on record: in vivo, read-out: Drug uptake. In kind it is ADME, organism-based. In a few lines: as §1
As for `C[C@H](CCCn1cnnn1)N(c1cc(Cl)ccc1CO)S(=O)(=O)c1ccc(Cl)cc1`, the concentration was determined as 1.16 µM.
`C[C@H](CCCN(C)S(C)(=O)=O)N(c1cc(Cl)ccc1CO)S(=O)(=O)c1ccc(Cl)cc1`: the concentration is 0.759 µM.
